Reference: ChEMBL document CHEMBL1649119, “Daptomycin pharmacokinetics in adult oncology patients with neutropenic fever” (Antimicrob Agents Chemother, 2009)

Columns and labels:
[1] = Renal clearance in young healthy human at 4 mg/kg, iv administered as single dose 30 mins infusion; assay type: ADME, organism-based, Kidney; set-up: dose 4 mg/kg, route intravenous; settings: in vivo, read-out: CL_renal (converted)
[2] = Apparent volume of distribution in old healthy human at 4 mg/kg, iv administered as single dose 30 mins infusion; assay type: ADME, organism-based; set-up: dose 4 mg/kg, route intravenous; settings: in vivo
[3] = Cmax in old healthy human at 4 mg/kg, iv administered as single dose 30 mins infusion; assay type: ADME, organism-based; set-up: dose 4 mg/kg, route intravenous; settings: in vivo
[4] = Cmax in nonobese adult human at 4 mg/kg, iv administered as single dose 30 mins infusion; assay type: ADME, organism-based; set-up: dose 4 mg/kg, route intravenous; settings: in vivo
[5] = Apparent volume of distribution in young healthy human at 4 mg/kg, iv administered as single dose 30 mins infusion; assay type: ADME, organism-based; set-up: dose 4 mg/kg, route intravenous; settings: in vivo
[6] = AUC (0 to infinity) in healthy human subjects at 12 mg/kg, iv administered as 30 mins infusion every 24 hrs measured on day 14; assay type: ADME, organism-based; set-up: time infinity, dose 12 mg/kg, route intravenous; settings: plasma
[7] = AUC (0 to infinity) in moderately obese adult human at 4 mg/kg, iv administered as single dose 30 mins infusion; assay type: ADME, organism-based; set-up: time infinity, dose 4 mg/kg, route intravenous; settings: plasma
[8] = Clearance in young healthy human at 4 mg/kg, iv administered as single dose 30 mins infusion; assay type: ADME, organism-based; set-up: dose 4 mg/kg, route intravenous; settings: in vivo
Homo sapiens [9] = assay: Unbound clearance in healthy human at 4 mg/kg, iv administered as 30 mins infusion every 24 hrs measured on day 1; assay type: ADME, organism-based; set-up: dose 4 mg/kg, route intravenous; settings: in vivo
[10] = Half life in healthy human subjects at 6 mg/kg, iv administered as 30 mins infusion every 24 hrs measured on days 1-3; assay type: ADME, organism-based; set-up: dose 6 mg/kg, route intravenous; settings: in vivo
[11] = AUC (0 to infinity) in healthy human at 6 mg/kg, iv administered as 30 mins infusion every 24 hrs measured on day 1; assay type: ADME, organism-based; set-up: time infinity, dose 6 mg/kg, route intravenous; settings: plasma
Homo sapiens [12] = assay: Apparent volume of distribution in healthy human at 4 mg/kg, iv administered as single dose 30 mins infusion; assay type: ADME, organism-based; set-up: dose 4 mg/kg, route intravenous; settings: in vivo, 0.5 h
[13] = Cmax in adult human subjects at 6 mg/kg, iv administered as single dose 30 mins infusion; assay type: ADME, organism-based; set-up: dose 6 mg/kg, route intravenous; settings: in vivo
[14] = Half life in healthy adult human at 6 mg/kg, iv administered as single dose 30 mins infusion; assay type: ADME, organism-based; set-up: dose 6 mg/kg, route intravenous; settings: in vivo
[15] = Apparent volume of distribution during terminal phase in healthy human subjects at 10 mg/kg, iv administered as 30 mins infusion every 24 hrs measured on day 14; assay type: ADME, organism-based; set-up: dose 10 mg/kg, route intravenous; settings: in vivo
[16] = AUC (0 to infinity) in healthy human at 8 mg/kg, iv administered as 30 mins infusion every 24 hrs measured on day 14; assay type: ADME, organism-based; set-up: time infinity, dose 8 mg/kg, route intravenous; settings: plasma
[17] = AUC (0 to infinity) in healthy human subjects at 10 mg/kg, iv administered as 30 mins infusion every 24 hrs measured on day 1; assay type: ADME, organism-based; set-up: time infinity, dose 10 mg/kg, route intravenous; settings: plasma
[18] = Plasma protein binding in human after 0.5 hrs; assay type: ADME, cell-free; settings: read-out: PPB (converted)
How it was run: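 Neutropenic-fever oncology patients received 6 mg/kg IV daptomycin; serum was drawn 0.5, 2 and 8 h after the end of infusion. Free drug was obtained by ultrafiltration (30,000-MW cutoff) and quantified by HPLC against a saline-matrix curve of 0.25–100 μg/ml, with total plasma drug also measured. Percent bound was (total − free)/total × 100; results are given as mean ± SD.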

Homo sapiens [19] = assay: AUC (0 to infinity) in healthy human subjects at 6 mg/kg, iv administered as 30 mins infusion every 24 hrs measured on day 1; assay type: ADME, organism-based, Plasma; set-up: time infinity, dose 6 mg/kg, route intravenous; settings: in vivo
[20] = Apparent volume of distribution during terminal phase in healthy human at 8 mg/kg, iv administered as 30 mins infusion every 24 hrs measured on day 14; assay type: ADME, organism-based; set-up: dose 8 mg/kg, route intravenous; settings: in vivo
[21] = Renal clearance in nonobese adult human at 4 mg/kg, iv administered as single dose 30 mins infusion; assay type: ADME, organism-based, Kidney; set-up: dose 4 mg/kg, route intravenous; settings: in vivo, read-out: CL_renal (converted)
[22] = Renal clearance in moderately obese adult human at 4 mg/kg, iv administered as single dose 30 mins infusion; assay type: ADME, organism-based, Kidney; set-up: dose 4 mg/kg, route intravenous; settings: in vivo, read-out: CL_renal (converted)
[23] = AUC (0 to infinity) in healthy human at 8 mg/kg, iv administered as 30 mins infusion every 24 hrs measured on day 1; assay type: ADME, organism-based; set-up: time infinity, dose 8 mg/kg, route intravenous; settings: plasma
[24] = AUC (0 to infinity) in healthy human at 8 mg/kg, iv administered as 30 mins infusion every 24 hrs measured on day 7; assay type: ADME, organism-based; set-up: dose 8 mg/kg, route intravenous, time infinity; settings: plasma
[25] = AUC (0 to infinity) in healthy human subjects at 12 mg/kg, iv administered as 30 mins infusion every 24 hrs measured on day 4; assay type: ADME, organism-based; set-up: time infinity, dose 12 mg/kg, route intravenous; settings: plasma
[26] = Volume of distribution at steady state in adult human with hepatic impairment at 6 mg/kg, iv administered as single dose 30 mins infusion; assay type: ADME, organism-based; set-up: dose 6 mg/kg, route intravenous; settings: in vivo, read-out: Vdss
[27] = Clearance in nonobese human at 4 mg/kg, iv administered as single dose 30 mins infusion; assay type: ADME, organism-based; set-up: dose 4 mg/kg, route intravenous; settings: in vivo
Homo sapiens [28] = assay: Unbound clearance in healthy human at 8 mg/kg, iv administered as 30 mins infusion every 24 hrs measured on day 7; assay type: ADME, organism-based; set-up: dose 8 mg/kg, route intravenous; settings: in vivo
[29] = Half life in healthy human subjects at 12 mg/kg, iv administered as 30 mins infusion every 24 hrs measured on day 4; assay type: ADME, organism-based; set-up: dose 12 mg/kg, route intravenous; settings: in vivo
[30] = Drug excretion in healthy human urine assessed as unchanged drug at 4 mg/kg, iv administered as single dose 30 mins infusion; assay type: ADME, organism-based; set-up: dose 4 mg/kg, route intravenous; settings: read-out: Drug uptake
[31] = Apparent volume of distribution during terminal phase in healthy human subjects at 12 mg/kg, iv administered as 30 mins infusion every 24 hrs measured on day 14; assay type: ADME, organism-based; set-up: dose 12 mg/kg, route intravenous; settings: in vivo
[32] = Unbound fraction in healthy human plasma at 8 mg/kg, iv administered as 30 mins infusion every 24 hrs measured on day 14; assay type: ADME, organism-based; set-up: dose 8 mg/kg, route intravenous
[33] = Half life in healthy human subjects at 12 mg/kg, iv administered as 30 mins infusion every 24 hrs measured on day 1; assay type: ADME, organism-based; set-up: dose 12 mg/kg, route intravenous; settings: in vivo
[34] = Clearance in healthy human at 4 mg/kg, iv administered as 30 mins infusion every 24 hrs measured on day 1; assay type: ADME, organism-based; set-up: dose 4 mg/kg, route intravenous; settings: in vivo
[35] = Half life in healthy human subjects at 8 mg/kg, iv administered as 30 mins infusion every 24 hrs measured on day 1; assay type: ADME, organism-based; set-up: dose 8 mg/kg, route intravenous; settings: in vivo
[36] = AUC (0 to tau) in healthy human subjects at 6 mg/kg, iv administered as 30 mins infusion every 24 hrs measured on days 1-3; assay type: ADME, organism-based; set-up: dose 6 mg/kg, route intravenous; settings: plasma
[37] = Cmax in healthy human subjects at 12 mg/kg, iv administered as 30 mins infusion every 24 hrs measured on day 4; assay type: ADME, organism-based; set-up: dose 12 mg/kg, route intravenous; settings: in vivo
[38] = Half life in healthy human at 4 mg/kg, iv administered as 30 mins infusion every 24 hrs measured on day 1; assay type: ADME, organism-based; set-up: dose 4 mg/kg, route intravenous; settings: in vivo
[39] = Clearance in healthy human at 8 mg/kg, iv administered as 30 mins infusion every 24 hrs measured on day 7; assay type: ADME, organism-based; set-up: dose 8 mg/kg, route intravenous; settings: in vivo
[40] = Clearance in healthy human subjects at 6 mg/kg, iv administered as 30 mins infusion every 24 hrs measured on days 1-3; assay type: ADME, organism-based; set-up: dose 6 mg/kg, route intravenous; settings: in vivo
[41] = Half life in healthy human subjects at 6 mg/kg, iv administered as 30 mins infusion every 24 hrs measured on day 1; assay type: ADME, organism-based; set-up: dose 6 mg/kg, route intravenous; settings: in vivo
[42] = Clearance in healthy human at 4 mg/kg, iv administered as 30 mins infusion every 24 hrs measured on day 7; assay type: ADME, organism-based; set-up: dose 4 mg/kg, route intravenous; settings: in vivo
[43] = AUC (0 to infinity) in healthy human subjects at 10 mg/kg, iv administered as 30 mins infusion every 24 hrs measured on day 4; assay type: ADME, organism-based; set-up: time infinity, dose 10 mg/kg, route intravenous; settings: plasma
[44] = Drug excretion in old healthy human urine assessed as unchanged drug at 4 mg/kg, iv administered as single dose 30 mins infusion; assay type: ADME, organism-based; set-up: dose 4 mg/kg, route intravenous; settings: read-out: Drug uptake
[45] = Clearance in healthy human at 6 mg/kg, iv administered as 30 mins infusion every 24 hrs measured on day 7; assay type: ADME, organism-based; set-up: dose 6 mg/kg, route intravenous; settings: in vivo

SMILES: CCCCCCCCCC(=O)N[C@@H](Cc1c[nH]c2ccccc12)C(=O)N[C@H](CC(N)=O)C(=O)N[C@@H](CC(=O)O)C(=O)N[C@@H]1C(=O)NCC(=O)N[C@@H](CCCN)C(=O)N[C@@H](CC(=O)O)C(=O)N[C@H](C)C(=O)N[C@@H](CC(=O)O)C(=O)NCC(=O)N[C@H](CO)C(=O)N[C@@H]([C@H](C)CC(=O)O)C(=O)N[C@@H](CC(=O)c2ccccc2N)C(=O)O[C@@H]1C
- CL renal at 0.5 h [1]: 0.12 mL/min/kg
- Vd [2]: 0.17 L/kg
- Cmax [3]: 44 µg/mL
- Cmax [4]: 46.3 µg/mL
- Vd [5]: 0.15 L/kg
- AUC(0-inf) [6]: 1290 µg·h/mL
- AUC(0-inf) [7]: 421 µg·h/mL
- clearance [8]: 0.252 mL/min/kg
- CL (Homo sapiens [9]): 1.41 mL/min/kg
- half-life [10]: 7.6 h
- AUC(0-inf) [11]: 705 µg·h/mL
- Vd (Homo sapiens [12]): 6350 mL
- Cmax [13]: 118 µg/mL
- half-life [14]: 8.06 h
- Vd [15]: 0.0858 L/kg
- AUC(0-inf) [16]: 1090 µg·h/mL
- AUC(0-inf) [17]: 1010 µg·h/mL
- fraction unbound at 0.5 h [18]: 0.058
- AUC (Homo sapiens [19]): 729.8 µg·h/mL
- Vd [20]: 0.095 L/kg
- CL renal at 0.5 h [21]: 0.139 mL/min/kg
- CL renal at 0.5 h [22]: 0.156 mL/min/kg
- AUC(0-inf) [23]: 1130 µg·h/mL
- AUC(0-inf) [24]: 1130 µg·h/mL
- AUC(0-inf) [25]: 1280 µg·h/mL
- Vd [26]: 0.08 L/kg
- clearance [27]: 0.17 mL/min/kg
- CL (Homo sapiens [28]): 0.682 mL/min/kg
- half-life [29]: 7.7 h
- dose excreted at 0.5 h [30]: 59.7%
- Vd [31]: 0.0992 L/kg
- fraction unbound at 14 day [32]: 0.09
- half-life [33]: 7.8 h
- clearance [34]: 0.16 mL/min/kg
- half-life [35]: 7.3 h
- AUC tau [36]: 645 µg·h/mL
- Cmax [37]: 184 µg/mL
- half-life [38]: 7.4 h
- clearance [39]: 0.118 mL/min/kg
- clearance [40]: 0.158 mL/min/kg
- half-life [41]: 7.5 h
- clearance [42]: 0.138 mL/min/kg
- AUC(0-inf) [43]: 1040 µg·h/mL
- dose excreted at 0.5 h [44]: 34.3%
- clearance [45]: 0.135 mL/min/kg
